For data set [1], the system named is Pseudomonas aeruginosa. In words: Antimicrobial activity against Pseudomonas aeruginosa isolate PA-SD2 harboring blaVIM-1 gene by Etest method. It counts as functional.
In data set [2] the test system is Pseudomonas aeruginosa. Description: Antimicrobial activity against Pseudomonas aeruginosa isolate PA-SL2 harboring blaVIM-13 gene by Etest method. Type of data set: functional.
In data set [3] the test system is Escherichia coli. In words: Antimicrobial activity against Escherichia coli XL1-Blue harboring pGEM-T carrying aacA4 gene by Etest method. It counts as functional.
The subject of data set [4] is Escherichia coli. In words: Antimicrobial activity against Escherichia coli XL1-Blue harboring pGEM-T carrying aacA4 Ala108Thr mutant gene by Etest method. Type of data set: functional.
The test system of data set [5] is Escherichia coli. Description: Antimicrobial activity against Escherichia coli XL1-Blue by Etest method. It counts as functional.
The test system of data set [6] is Pseudomonas aeruginosa. In words: Antimicrobial activity against Pseudomonas aeruginosa PAO1 harboring pUCP carrying VIM-1 gene by Etest method. Type of data set: functional. A digest of the protocol: (§1)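 Etest MICs of piperacillin, piperacillin-tazobactam, ceftazidime, cefepime, cefotaxime, aztreonam, imipenem and meropenem, run per manufacturer's recommendations. Strains were E. coli XL1-Blue or P. aeruginosa PAO1 carrying pUCP24-derived plasmids with blaVIM-1 or blaVIM-13 (cloned by EcoRI) inserted in the lacZ-promoter orientation. E. coli transformants were selected on 10 μg/ml gentamicin MacConkey agar; PAO1 electroporants were selected on 50 μg/ml gentamicin LB agar.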

The test system of data set [7] is Pseudomonas aeruginosa. In words: Antimicrobial activity against Pseudomonas aeruginosa PAO1 harboring pUCP carrying VIM-13 gene by Etest method. Type of data set: functional. A digest of the protocol: as §1
For data set [8], the system named is Pseudomonas aeruginosa. In words: Antimicrobial activity against Pseudomonas aeruginosa PAO1 by Etest method. It counts as functional.
In data set [9] the test system is Escherichia coli. In words: Antimicrobial activity against Escherichia coli XL1-Blue harboring pUCP carrying VIM-1 gene by Etest method. Type of data set: functional. In outline: as §1
The test system of data set [10] is Escherichia coli. Description: Antimicrobial activity against Escherichia coli XL1-Blue harboring pUCP carrying VIM-13 gene by Etest method. It counts as functional. In outline:
as §1

The target in data set [11] is Beta-lactamase VIM-1 (Pseudomonas aeruginosa, UniProt Q9XAY4). Description: Inhibition of Pseudomonas aeruginosa VIM-1 beta-lactamase after 10 mins. A digest of the protocol: (§2)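 Zn2+-removal inactivation of purified VIM-1 or VIM-13, tested with varied concentrations of EDTA, dipicolinic acid or 1,10-o-phenanthroline. Enzyme and chelator were incubated 10 min at 20°C in 50 mM HEPES pH 7.5 with 20 μg/ml BSA, then 100 μM imipenem hydrolysis was measured as the reporter. IC50 is the chelator level halving hydrolytic activity.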

In data set [12] the target is Class B carbapenemase VIM-13 (Pseudomonas aeruginosa, UniProt Q2HY42). In words: Inhibition of Pseudomonas aeruginosa VIM-13 beta-lactamase after 10 mins. A digest of the protocol: as §2
Data set [13] concerns CC(=O)OCC1=C(C(=O)O)N2C(=O)[C@@H](NC(=O)Cc3cccs3)[C@H]2SC1. In words: (§3) Activity of Pseudomonas aeruginosa VIM-1 beta-lactamase. A digest of the protocol: (§4)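 GST-fused VIM-1 lacking signal peptide, purified, dialyzed in 50 mM HEPES pH 7.5 with 50 μM ZnSO4. Beta-lactam hydrolysis followed spectrophotometrically at 25°C in 50 mM HEPES pH 7.5, 50 μM ZnSO4, 20 μg/ml BSA.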
Data set [14] deals with CC(C)(O/N=C(\C(=O)N[C@@H]1C(=O)N2C(C(=O)[O-])=C(C[n+]3ccccc3)CS[C@H]12)c1csc(N)n1)C(=O)O. The description is as §3. A digest of the protocol:
as §4

Data set [15] concerns CC1(C)S[C@@H]2[C@H](NC(=O)Cc3ccccc3)C(=O)N2[C@H]1C(=O)O. The data set is described as §3. In outline:
as §4

The test system of data set [16] is CC1(C)S[C@@H]2[C@H](NC(=O)[C@H](N)c3ccccc3)C(=O)N2[C@H]1C(=O)O. The description is as §3. A digest of the protocol: as §4
Data set [17] concerns CCN1CCN(C(=O)N[C@@H](C(=O)N[C@@H]2C(=O)N3[C@@H]2SC(C)(C)[C@@H]3C(=O)O)c2ccccc2)C(=O)C1=O. Described as §3. A digest of the protocol: as §4
Data set [18] deals with CO/N=C(\C(=O)N[C@@H]1C(=O)N2C(C(=O)O)=C(COC(C)=O)CS[C@H]12)c1csc(N)n1. The data set is described as §3. In outline:
as §4

In data set [19] the test system is CO/N=C(\C(=O)N[C@@H]1C(=O)N2C(C(=O)O)=C(COC(N)=O)CS[C@H]12)c1ccco1. Described as §3. In outline: as §4
For data set [20], the system named is C[C@@H](O)[C@H]1C(=O)N2C(C(=O)O)=C(S[C@@H]3CN[C@H](C(=O)N(C)C)C3)[C@H](C)[C@H]12. Described as §3. In outline:
as §4

For data set [21], the system named is CC(=O)OCC1=C(C(=O)O)N2C(=O)[C@@H](NC(=O)Cc3cccs3)[C@H]2SC1. Description: (§5) Ratio of Kcat to Km for Pseudomonas aeruginosa VIM-1 beta-lactamase. A digest of the protocol:
as §4

Data set [22] has as its system CC(C)(O/N=C(\C(=O)N[C@@H]1C(=O)N2C(C(=O)[O-])=C(C[n+]3ccccc3)CS[C@H]12)c1csc(N)n1)C(=O)O. The description is as §5. A digest of the protocol:
as §4

For data set [23], the system named is CC1(C)S[C@@H]2[C@H](NC(=O)[C@H](N)c3ccccc3)C(=O)N2[C@H]1C(=O)O. Described as §5. A digest of the protocol: as §4
Data set [24] has as its system CCN1CCN(C(=O)N[C@@H](C(=O)N[C@@H]2C(=O)N3[C@@H]2SC(C)(C)[C@@H]3C(=O)O)c2ccccc2)C(=O)C1=O. The description is as §5. In outline: as §4
Data set [25] relates to C[C@@H](O)[C@H]1C(=O)N2C(C(=O)O)=C(S[C@@H]3CN[C@H](C(=O)N(C)C)C3)[C@H](C)[C@H]12. Described as §5. In outline:
as §4

Converted amounts (≈) assume the structure as drawn. Bounds are passed on as bounds.

On to `NCC[C@H](O)C(=O)N[C@@H]1C[C@H](N)[C@@H](O[C@H]2O[C@H](CN)[C@@H](O)[C@H](O)[C@H]2O)[C@H](O)[C@H]1O[C@H]1O[C@H](CO)[C@@H](O)[C@H](N)[C@H]1O` [AMIKACIN], for which the MIC (as a rule, the lowest concentration found to suppress growth) in data set [1] amounted to 3 µg/mL (≈ 5.12 µM); in data set [2], 16 µg/mL (≈ 27.3 µM); in data set [3] it was 0.75 µg/mL (≈ 1.28 µM); in [4] it was 0.75 µg/mL (≈ 1.28 µM); in [5], 0.75 µg/mL (≈ 1.28 µM).
As to `CO/N=C(\C(=O)N[C@@H]1C(=O)N2C(C(=O)O)=C(COC(C)=O)CS[C@H]12)c1csc(N)n1` [CEFOTAXIME], the MIC is over 256 µg/mL in [1]; over 256 µg/mL in data set [2]; over 256 µg/mL in data set [6]; over 256 µg/mL in data set [7]; 16 µg/mL (≈ 35.1 µM) in data set [8]; over 256 µg/mL in [9]. Moreover, the MIC in data set [10] is over 256 µg/mL; in data set [5], 0.19 µg/mL (≈ 0.417 µM).
In the case of `O=C(O)c1cn(C2CC2)c2cc(N3CCNCC3)c(F)cc2c1=O` [CIPROFLOXACIN], the MIC in data set [1] is over 32 µg/mL; in data set [2], over 32 µg/mL; in [3] it was 0.064 µg/mL (≈ 0.193 µM); in data set [4], 0.064 µg/mL (≈ 0.193 µM); in data set [5], 0.064 µg/mL (≈ 0.193 µM).
For `c1cnc2c(c1)ccc1cccnc12` [PHENANTHROLINE], the figures for the IC50 in [11] and in [12] were 73 µM and 69.3 µM, respectively.
Regarding `C[C@@H](O)[C@H]1C(=O)N2C(C(=O)O)=C(S[C@@H]3CN[C@H](C(=O)N(C)C)C3)[C@H](C)[C@H]12` [MEROPENEM], the MIC in data set [1] is over 32 µg/mL; in data set [2], 12 µg/mL (≈ 31.3 µM); in data set [6], over 32 µg/mL; in [7], over 32 µg/mL; in data set [8], 0.38 µg/mL (≈ 0.991 µM); in data set [9], 0.25 µg/mL (≈ 0.652 µM). The MIC in [10] came out at 0.19 µg/mL (≈ 0.495 µM); in data set [5] it was 0.064 µg/mL (≈ 0.167 µM).
With “Beta-lactamase VIM-1 (Pseudomonas aeruginosa) (from UniProt Q9XAY4)”, the Km (as a rule, the concentration of substrate that gives half-maximal velocity) in [13] came out at 135 µM; in [14], 1130 µM; in [15], 1300 µM; in [16] it was 1740 µM; in [17] it was 1380 µM; in data set [18], 285 µM. The Km was 148 µM in [19] and 72 µM in [20]. For the same compound, the kcat – broadly, the maximal rate divided by the concentration of active sites – is 449 s⁻¹ in data set [13]; 42 s⁻¹ in data set [14]; 418 s⁻¹ in data set [15]; 307 s⁻¹ in data set [16]; 374 s⁻¹ in [17]; 204 s⁻¹ in data set [18]. Moreover, the kcat in data set [19] was determined as 239 s⁻¹; in [20], 20 s⁻¹. Further, the kcat/Km (usually the second-order rate constant that governs catalysis at low substrate concentration) in data set [21] is 3.3e+06 M⁻¹ s⁻¹; in data set [22] it was 3.7 M⁻¹ s⁻¹; in [23] it was 180000 M⁻¹ s⁻¹; in data set [24] it was 270000 M⁻¹ s⁻¹; in data set [25] it was 280000 M⁻¹ s⁻¹.
`C[C@@H](O)[C@H]1C(=O)N2C(C(=O)O)=C(SCCNC=N)C[C@H]12` [IMIPENEM ANHYDROUS]: the MIC in [1] was over 32 µg/mL; in data set [2], 24 µg/mL (≈ 80.2 µM); in [6] it was over 32 µg/mL; in [7], over 32 µg/mL; in [8], 1.5 µg/mL (≈ 5.01 µM); in [9] it was 1 µg/mL (≈ 3.34 µM). Moreover, the MIC in data set [10] was 1 µg/mL (≈ 3.34 µM); in data set [5], 0.25 µg/mL (≈ 0.835 µM).
For `O=C(O)CN(CCN(CC(=O)O)CC(=O)O)CC(=O)O` [EDETIC ACID], the IC50 (usually the concentration that inhibits the measured activity by half) in data set [11] was found to be 9.3 µM; in data set [12], 253 µM.
In the same order, the values of `O=C(O)c1cccc(C(=O)O)n1` [DIPICOLINIC ACID] are 41.6 µM and 48 µM.
Consider `CO/N=C(\C(=O)N[C@@H]1C(=O)N2C(C(=O)[O-])=C(C[N+]3(C)CCCC3)CS[C@H]12)c1csc(N)n1`, for which the MIC in [1] was over 256 µg/mL; in data set [2] it was 32 µg/mL (≈ 66.6 µM); in data set [6], over 256 µg/mL; in data set [7] it was 64 µg/mL (≈ 133 µM); in data set [8], 1 µg/mL (≈ 2.08 µM); in [9], 12 µg/mL (≈ 25 µM). The MIC in [10] worked out at 1 µg/mL (≈ 2.08 µM); in data set [5] it was 0.19 µg/mL (≈ 0.395 µM).
Consider `NC[C@H]1O[C@H](O[C@H]2[C@H](O)[C@@H](O[C@H]3O[C@H](CO)[C@@H](O)[C@H](N)[C@H]3O)[C@H](N)C[C@@H]2N)[C@H](N)C[C@@H]1O` [TOBRAMYCIN], for which the MIC in [1] amounted to 16 µg/mL (≈ 34.2 µM); in data set [2] it was 48 µg/mL (≈ 103 µM); in [3], 2 µg/mL (≈ 4.28 µM); in data set [4], 2 µg/mL (≈ 4.28 µM); in data set [5] it was 0.25 µg/mL (≈ 0.535 µM).
On to `CC(C)(O/N=C(\C(=O)N[C@@H]1C(=O)N2C(C(=O)[O-])=C(C[n+]3ccccc3)CS[C@H]12)c1csc(N)n1)C(=O)O` [CEFTAZIDIME], for which the MIC in [1] was over 256 µg/mL; in data set [2], 32 µg/mL (≈ 58.5 µM); in data set [6], over 256 µg/mL; in data set [7] it was 128 µg/mL (≈ 234 µM); in data set [8], 1 µg/mL (≈ 1.83 µM); in [9], 32 µg/mL (≈ 58.5 µM). Moreover, the MIC amounted to 6 µg/mL (≈ 11 µM) in [10] and 0.38 µg/mL (≈ 0.695 µM) in data set [5].
Turning to GENTAMICIN, the MIC in data set [1] is 48 µg/mL; in [2], over 256 µg/mL; in [3] it was 1 µg/mL; in data set [4], 1 µg/mL; in data set [5], 0.19 µg/mL.
As for `C[C@H]1[C@H](NC(=O)/C(=N\OC(C)(C)C(=O)O)c2csc(N)n2)C(=O)N1S(=O)(=O)O` [AZTREONAM], the MIC was found to be 24 µg/mL (≈ 55.1 µM) in data set [1]; 4 µg/mL (≈ 9.19 µM) in [2]; 1.5 µg/mL (≈ 3.44 µM) in [6]; 1.5 µg/mL (≈ 3.44 µM) in [7]; 1 µg/mL (≈ 2.3 µM) in data set [8]; 0.125 µg/mL (≈ 0.287 µM) in [9]. For the same compound, the MIC was determined as 0.125 µg/mL (≈ 0.287 µM) in data set [10] and 0.19 µg/mL (≈ 0.436 µM) in [5].
